High-throughput results (PubChem)
TAAR1 antag: antagonists of human TAAR1; Q96RJ0; CHO RD-HGA16 TAAR1, Fluo-8 calcium fluorescence, antagonist; inhibition, % at 3 µM; 360,000 compounds, 1.5% hits;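 active means inhibition above a per-plate cutoff, the mean inhibition of test compounds on that plate plus 3 SD, cut at about 49% in these data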;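 further: 0% = DMSO plus EC80 beta-PEA response and 100% = DMSO alone without agonist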
Target sequence (Q96RJ0 whole entry, looked up): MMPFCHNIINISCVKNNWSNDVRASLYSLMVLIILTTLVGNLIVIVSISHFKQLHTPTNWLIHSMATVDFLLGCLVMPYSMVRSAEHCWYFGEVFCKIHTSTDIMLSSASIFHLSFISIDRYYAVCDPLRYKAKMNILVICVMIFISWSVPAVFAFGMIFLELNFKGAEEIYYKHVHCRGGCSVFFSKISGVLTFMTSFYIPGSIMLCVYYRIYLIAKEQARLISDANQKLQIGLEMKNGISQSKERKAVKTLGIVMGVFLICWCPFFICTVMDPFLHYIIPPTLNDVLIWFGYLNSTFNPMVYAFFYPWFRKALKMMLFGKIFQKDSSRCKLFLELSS
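System: CHO RD-HGA16 cells bearing hTAAR1. Reagent: EC80 β-phenethylamine stimulus. Schedule: seeding 17-24 h prior, 75-min 37 °C, 30-min RT dye loading. Signal: Fluo-8 intracellular calcium dye fluorescence, real-time kinetic reads. Read-out: % inhibition from peak post-agonist over basal fluorescence ratio. Benchmarks: vehicle wells and EC80 agonist wells. Replicates: n of 1.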
TAAR1 ag: human TAAR1 agonism. Q96RJ0. CHO RD-HGA16 TAAR1, Fluo-8 calcium fluorescence; vehicle wells 0%, saturating PEA agonist 100%. activation, % at 3 µM. 360,000 compounds, 0.99% hits;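 active means activation above the mean activation of all test compounds in the run plus 3 SD, cut at about 38% in these data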
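Assay system: CHO-derived RD-HGA16 cells with stable Gα16 and human TAAR1; timing: 17-24 h seeding, 75 min 37 °C dye, 30 min RT; read-out: % activation from peak over basal fluorescence ratio, DMSO-to-PEA scaled; measured by: kinetic Fluo-8 calcium fluorescence; benchmarks: low control DMSO, high control PEA (EC100); doses: 3 µM single concentration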
HCV core dimer: blocks dimerization of HCV core protein. AID 1899. inhibition, % at 5 µM. TR-FRET GST/Flag-core106 dimerization, 1536-well. 300,000 compounds, 0.33% hits;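 active means inhibition above the mean of all tested compounds plus 3 SD, set per screening campaign, cut at about 45% in these data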
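assay system = GST-tagged and Flag-tagged HCV core protein residues 1-106 | controls = unlabelled core106 and no-GST-core106 wells | incubation = compound-protein-antibody incubation 4 h at 22.5 °C | probe or stimulus = Eu donor and XL665 acceptor anti-tag antibodies | read-out = % inhibition based on acceptor/donor emission ratio | signal = TR-FRET 671 and 617 nm emission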
HCV NS3 hel inh: blocks Hepatitis C virus NS3 helicase unwinding; 290,000 compounds, 0.56% hits; inhibition, % at 10.9 µM; NS3 helicase DNA unwinding, Cy5 molecular beacon fluorescence;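 active means inhibition above the mean of all tested compounds plus 3 SD, set per campaign, cut at about 35% in these data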;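 further: 0% = DMSO wells and 100% = thioflavine S control wells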
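Assay system: hepatitis C virus NS3 helicase domain fragment enzyme. Also added: annealed dual-labelled DNA beacon duplex, ATP-started. Timing: 1 h reaction at 25 °C, ATP-initiated. Technique: Cy5 fluorescence at 0 and 60 min, beacon hairpin quenching. Evaluation: % inhibition of unwinding. Replication: one well per compound.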
rCAG binder: molecules binding r(CAG) RNA repeats | inhibition, % at 3 µM | 370,000 compounds, 1.3% hits | r(CAG) RNA repeat, TO-PRO-1 dye displacement fluorescence;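 active means inhibition above the plate cutoff, the mean of all test compounds on that plate plus 3 SD, cut at about 35% in these data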;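 further: 0% = DMSO alone and 100% = 100 µM mitoxantrone as full dye displacement; higher means more dye released from RNA so lower well fluorescence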
rCAG bind conf: r(CAG) RNA repeat binding, confirmation; shares compounds with rCAG binder; TO-PRO-1 dye displacement fluorescence; inhibition, % at 3 µM; 4,300 compounds, 70% hits; AID 652065;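 active means inhibition above a per-plate cutoff, the mean inhibition of sample wells plus 3 SD, cut at about 35% in these data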;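 further: loss of TO-PRO-1 fluorescence as compound displaces dye from 1x1 AA loop RNA; 0% = DMSO only wells and 100% = 100 µM mitoxantrone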
DNA CAG counter: DNA CAG dye complex inhibition counter-screen; shares compounds with rCAG binder; d(CAG) DNA oligo TO-PRO-1 dye displacement, fluorescence; inhibition, % at 3 µM; 4,300 compounds, 94% hits;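 active means inhibition above its plate's cutoff, the mean test-well inhibition plus 3 SD, cut at about 4.8% in these data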;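 further: 0% = DNA dye mix with DMSO and 100% = 100 µM mitoxantrone; hits displace the dye from DNA and so lower well fluorescence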
dCAG dye DR: DNA CAG dye complex inhibition, dose response counter-screen; DNA CAG/GTC duplex TO-PRO-1 dye displacement fluorescence; 250 compounds, 20% hits; shares compounds with rCAG binder; IC50, µM; AID 686960; in the data active means IC50 below about 10 µM
The depositor's hits bear a star; i = inactive; . = no result given. An excerpt weighted towards active compounds, which were near 3.7% of everything screened.

SMILES	TAAR1 antag	TAAR1 ag	HCV core dimer	HCV NS3 hel inh	rCAG binder	rCAG bind conf	DNA CAG counter	others
COc1ccc(/C=N/NS(=O)(=O)c2ccccc2)cc1OC	-15	2	-1	2	0	.	.
Cc1noc(NS(=O)(=O)c2ccc(NC(=O)c3oc4ccc(Cl)cc4c3C)cc2)c1C	-25	2	14	6	88*	85*	48*
CCCCC(=O)NNC(=S)NC(=O)c1ccc([N+](=O)[O-])cc1	-2	17	0	2	1	.	.
O=C(O)c1ccc(NC(=O)c2cn(-c3ccccc3)nc2-c2ccc(Br)cc2)cc1	47	3	26	-28	82*	68*	28*
COc1cccc(-c2nnc(SCc3cc(C)ccc3C)n2Cc2ccco2)c1	.	.	.	.	4	.	.
CCN(C(=O)[C@@H]1CC(=O)O[C@@H]1c1ccccc1)c1ccccc1	.	.	.	.	1	.	.
C#CCN(C[C@H]1[C@H](OC(=O)Nc2cccs2)[C@H](OC(=O)Nc2cccs2)CN(C(=O)OC(C)C)N1C(=O)OC(C)C)S(=O)(=O)c1ccc(C)cc1	-1	0	.	.	19	.	.
O=C(/C=C/c1cccs1)NC(=S)Nc1ccc(S(=O)(=O)Nc2ccccc2C(F)(F)F)cc1	41	5	40	36	56*	70*	32*	dCAG dye DR=i
COC(=O)[C@H](C(C)C)N1Cc2nnn(Cc3ccc(C)cc3)c2-c2cc(F)ccc2S1(=O)=O	.	.	.	.	0	.	.
O=C(/C=C/c1ccc(Br)cc1)Nc1ccc(S(=O)(=O)Nc2ncccn2)cc1	13	4	10	10	38*	24	5.9*
Cc1ccc(NC(=O)c2ccc(OC(=O)c3ccco3)cc2)cc1	-3	4	0	2	-6	.	.
CCOC(=O)[C@@]12CN(C(=O)OC(C)(C)C)CC=C1N(Cc1ccc(OC)cc1)C(=O)[C@H]2CC(=O)N1CCC(c2ccccc2)CC1	.	.	.	.	2	.	.
COC1=C[C@H](C(=O)N[C@H]2CCCC[C@@H]2NC(C)=O)[C@H](C)[C@@H](c2ccccc2)CC1=O	.	.	.	.	7	.	.
O=C(O)c1ccccc1-c1ccc(C=c2sc3nc4cc(Br)cnc4n3c2=O)o1	-19	0	.	.	81*	72*	39*
Cn1nc(C(F)(F)F)c(-c2ccccc2)c1NC(=O)c1nccnc1C(=O)O	-29	1	0	14	-1	.	.
Cc1c(Cc2ccccc2)c(=O)oc2cc(OCC(=O)N[C@@H](Cc3ccccc3)C(=O)O)ccc12	14	3	3	-2	42*	45*	12*
Cc1cc(NS(=O)(=O)c2ccc(NC(=S)NC(=O)/C=C/c3ccccc3)cc2)no1	9	0	5	11	71*	47*	17*
COc1ccc(S(=O)(=O)CC(=O)c2cc3cc(Br)ccc3oc2=O)cc1	43	42*	0	10	51*	48*	23*
O=C(NC(NC(=S)Nc1ccccc1C(=O)O)C(Cl)(Cl)Cl)c1cccc([N+](=O)[O-])c1 (stereo not drawn)	-20	7	-3	18	56*	60*	24*
CC(C)CNS(=O)(=O)/C=C/c1ccccc1CNC(=O)OC(C)(C)C	.	.	.	.	0	.	.
O=C(NNC(=S)NCCc1ccccc1)c1ccc(Br)s1	18	10	-1	11	54*	47*	14*	dCAG dye DR=>30
COc1cc(/C=C2\C(=N)N3N=C(S(C)(=O)=O)SC3=NC2=O)ccc1OS(=O)(=O)c1ccc(C)cc1	1	1	25	4	51*	87*	59*
Cc1ccc(Cn2cc(CN3CC=CS3(=O)=O)nn2)cc1	.	.	.	.	1	.	.
COC(=O)CN1CCN(C(=O)c2csc(N3CCOCC3)n2)CC1	.	.	.	.	1	.	.
Cc1ccc(Nc2nnc(SCC(O)=C(C#N)c3nc4ccccc4[nH]3)s2)c(C)c1	19	0	.	.	57*	45*	21*
SMILES	TAAR1 antag	TAAR1 ag	HCV core dimer	HCV NS3 hel inh	rCAG binder	rCAG bind conf	DNA CAG counter	others
COc1cccc(-c2cc(CNC(=O)[C@H]3O[C@@H](n4cnc(C(N)=O)n4)[C@H](O)[C@@H]3O)no2)c1	-42	3	.	.	3	.	.
CCOC(=O)[C@]12CCCC3=C1N(CCC3)C(=O)[C@@H](CC(=O)NCc1ccccc1)C2	.	.	.	.	0	.	.
COC(=O)[C@]12C[C@H](CC(=O)NCC34CC5CC(CC(C5)C3)C4)C(=O)N(CCC3=CCCCC3)C1=C[C@H](C(C)C)O[C@@H]2C1CC1	.	.	.	.	9	.	.
c1ccc(C2NCCNC2c2ccccc2)cc1 (stereo not drawn)	-6	2	.	.	3	.	.
COc1ccc(-n2c(COc3ccc(Cl)cc3)nnc2SCc2nc3ccccc3[nH]2)cc1	.	.	.	.	5	.	.
CC1(C(=O)NS(=O)(=O)c2cccc(OC(F)F)c2)CCN1C(=O)c1ccccc1CCc1ccccc1 (stereo not drawn)	-11	2	.	.	61*	54*	17*
Cc1cc(NS(=O)(=O)c2ccc(NC(=O)CSc3nnc(SCc4ccc(Cl)cc4)s3)cc2)nc(C)n1	.	.	.	.	59*	58*	20*
COc1cc(/C=C2\C(=O)NN(c3ccccc3)C2=O)cc([N+](=O)[O-])c1O	-4	3	-6	20	20	.	.
Cc1cccc(S(=O)(=O)Nc2ccc(-c3nc4ccc(C)cc4s3)cc2)c1	-1	3	6	-10	37*	40*	15*
COc1cc(C=Nn2c(-c3cc(C)[nH]n3)n[nH]c2=S)cc(Br)c1O	.	.	.	.	3	.	.
Cc1cc(/C=C2/C(=N)N3C(c4ccccc4)=CSC3=NC2=O)c(C)n1-c1ccc(Cl)cc1	-22	2	.	.	-1	.	.
Cc1cc(/C=C2\C(=N)N3N=C(S(C)(=O)=O)SC3=NC2=O)c(C)n1Cc1ccccc1	-6	2	28	9	66*	89*	62*
CCCN(CC1CC1)C(=O)c1ccc(CNC(=O)c2cccc(Br)c2)cc1	.	.	.	.	0	.	.
O=C(/C=C/c1ccco1)Nc1cccc(C(=O)Nc2ccccc2C(=O)O)c1	-30	-2	6	23	67*	82*	49*
COc1cc(/C=N/Nc2nc(C)nc3c2cnn3-c2ccccc2)ccc1O	20	8	.	-6	41*	27	9.7*
CSC(=Cc1ccc(C(=O)c2ccc(C)cc2)n1C)S(C)=O (stereo not drawn)	4	3	.	.	2	.	.
